The term IC50 denotes the point on the concentration scale where inhibition reaches its midpoint. High values mean a need for much substance, low ones inhibition by little substance.

The results in this text go back to ChEMBL document CHEMBL4665872, “Rational design of cell-permeable cyclic peptides containing a d-Pro-l-Pro motif” (Bioorg Med Chem, 2020).

The target in data set [1] is Mitogen-activated protein kinase; ERK1/ERK2 (Homo sapiens) (UniProt P27361+P28482). The data set is described as follows: Inhibition of ERK1/2 phosphorylation in EGF-stimulated human MDA-MB-468 cells incubated for 2 hrs followed by 10 mins EGF stimulation by Western blotting analysis. The method, boiled down:
(§1)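 MDA-MB-468 cells grown to ~80% confluence, serum-starved 20 h, then given peptide at the indicated concentrations in serum-free medium for 2 h. EGF (50 ng/mL final) added for 10 min. Lysis in RIPA with protease/phosphatase inhibitors and 5 mM EDTA; ~20 μg protein run on 10% SDS-PAGE. Blots probed for phospho- and total MEK and ERK1/2, GAPDH loading control.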
A general note: A western blot detects proteins with antibodies after separation by electrophoresis.

Data set [2] can be described thus: Metabolic stability of the compound in human MDA-MB-468 cells assessed as protein-tyrosine phosphatase-mediated endogenous dephosphorylation incubated for 2 hrs. It is filed as ADME, cell-based. The settings on record: mda-mb-468, 2 h.
Data set [3] is described as follows: Drug uptake in human HeLa cells assessed as cytosolic entry efficiency measured as fluorescence at 5 uM incubated for 2 hrs by flow cytometry relative to CPP9 (100%). It is filed as ADME, cell-based. An outline of the steps:
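HeLa cells seeded 24 h earlier, given 5 μM naphthofluorescein-labelled peptide in DMEM with 1% or 10% FBS, 37 °C, 2 h. Cells DPBS-washed, trypsinized, flow cytometry with 633-nm excitation, APC channel, 10,000 live-cell events gated. Signal read as cytosolic entry because NF is non-fluorescent in acidic compartments; mean ± SD of three independent experiments, relative to CPP9 (100%).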
A general note: In flow cytometry, cells or beads pass a laser one at a time.

Data set [4] relates to MDA-MB-468. Kind of data set: Effect on intracellular MEK expression in EGF-stimulated human MDA-MB-468 cells incubated for 2 hrs followed by 10 mins EGF stimulation by Western blotting analysis. The format is functional, cell-based. The method, boiled down: as §1
The target in data set [5] is T1, Growth factor receptor-bound protein 2 (Homo sapiens, UniProt P62993). Kind of data set: Binding affinity to Grb2-SH2 domain (unknown origin) expressed in Escherichia coli […] after 1 hr by fluorescence polarization assay. The settings on record: in the assay text read “after 2 hrs” for “after 1 hr”. The method, boiled down:
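GST-Grb2 SH2 domain expressed in E. coli BL21(DE3), glutathione-Sepharose purified. […] IC50 from four-parameter logistic fit of FP versus peptide concentration, three sets of experiments.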
Background: Fluorescence polarisation rises when a labelled molecule tumbles more slowly, as on binding a larger partner.

The target of data set [6] is Dual specificity mitogen-activated protein kinase kinase; MEK1/2 (Homo sapiens) (UniProt P36507+Q02750). The data set is described as follows: Inhibition of MEK phosphorylation in EGF-stimulated human MDA-MB-468 cells incubated for 2 hrs followed by 10 mins EGF stimulation by Western blotting analysis. The method, boiled down:
as §1

Data set [7] deals with T1, Growth factor receptor-bound protein 2. Kind of data set: Binding affinity to Grb2-SH2 domain (unknown origin) expressed in Escherichia coli […] after 2 hrs by fluorescence polarization assay.

Calls of active or inactive are those of the source. No cut-off for these calls is given here.

T1 sequence (P62993 whole entry, the tested form may be a part): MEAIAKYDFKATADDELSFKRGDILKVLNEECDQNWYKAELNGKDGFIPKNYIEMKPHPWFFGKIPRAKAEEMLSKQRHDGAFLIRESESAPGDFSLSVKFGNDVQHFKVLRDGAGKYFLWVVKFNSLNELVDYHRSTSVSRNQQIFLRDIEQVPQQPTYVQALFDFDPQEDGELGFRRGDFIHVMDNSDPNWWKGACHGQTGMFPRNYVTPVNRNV
Dual specificity mitogen-activated protein kinase kinase; MEK1/2 (Homo sapiens), sequence (P36507 whole entry, looked up): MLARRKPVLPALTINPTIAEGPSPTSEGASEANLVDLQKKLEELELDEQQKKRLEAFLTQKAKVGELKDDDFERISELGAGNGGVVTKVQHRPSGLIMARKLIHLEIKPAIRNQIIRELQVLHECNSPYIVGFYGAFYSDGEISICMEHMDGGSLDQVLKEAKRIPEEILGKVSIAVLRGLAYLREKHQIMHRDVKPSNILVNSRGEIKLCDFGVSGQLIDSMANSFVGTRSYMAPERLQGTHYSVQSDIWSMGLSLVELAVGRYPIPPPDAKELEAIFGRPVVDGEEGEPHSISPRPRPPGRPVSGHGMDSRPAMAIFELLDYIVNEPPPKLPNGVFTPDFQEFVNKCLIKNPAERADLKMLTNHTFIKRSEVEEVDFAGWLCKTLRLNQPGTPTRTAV
Dual specificity mitogen-activated protein kinase kinase; MEK1/2 (Homo sapiens), sequence (Q02750 whole entry, looked up): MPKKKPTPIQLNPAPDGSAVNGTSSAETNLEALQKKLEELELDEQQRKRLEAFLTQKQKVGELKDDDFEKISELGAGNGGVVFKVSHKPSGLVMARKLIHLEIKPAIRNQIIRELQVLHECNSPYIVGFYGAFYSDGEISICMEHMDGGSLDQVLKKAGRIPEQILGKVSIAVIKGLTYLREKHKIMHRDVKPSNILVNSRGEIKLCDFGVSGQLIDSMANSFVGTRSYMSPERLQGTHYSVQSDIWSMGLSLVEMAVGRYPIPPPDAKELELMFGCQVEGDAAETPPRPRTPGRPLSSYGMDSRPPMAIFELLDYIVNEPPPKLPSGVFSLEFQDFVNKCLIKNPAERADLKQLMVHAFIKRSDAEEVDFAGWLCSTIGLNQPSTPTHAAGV
Mitogen-activated protein kinase; ERK1/ERK2 (Homo sapiens), sequence (P27361 whole entry, looked up): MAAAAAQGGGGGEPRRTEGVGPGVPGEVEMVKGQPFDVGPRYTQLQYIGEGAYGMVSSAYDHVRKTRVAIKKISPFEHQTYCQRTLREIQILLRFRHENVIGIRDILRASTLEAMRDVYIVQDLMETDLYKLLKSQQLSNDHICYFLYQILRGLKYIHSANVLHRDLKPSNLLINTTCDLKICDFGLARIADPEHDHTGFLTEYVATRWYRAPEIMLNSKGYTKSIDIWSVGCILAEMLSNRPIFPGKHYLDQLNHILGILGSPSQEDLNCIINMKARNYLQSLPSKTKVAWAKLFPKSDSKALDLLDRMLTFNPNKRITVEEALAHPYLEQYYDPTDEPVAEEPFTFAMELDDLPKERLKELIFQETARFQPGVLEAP
Mitogen-activated protein kinase; ERK1/ERK2 (Homo sapiens), sequence (P28482 whole entry, looked up): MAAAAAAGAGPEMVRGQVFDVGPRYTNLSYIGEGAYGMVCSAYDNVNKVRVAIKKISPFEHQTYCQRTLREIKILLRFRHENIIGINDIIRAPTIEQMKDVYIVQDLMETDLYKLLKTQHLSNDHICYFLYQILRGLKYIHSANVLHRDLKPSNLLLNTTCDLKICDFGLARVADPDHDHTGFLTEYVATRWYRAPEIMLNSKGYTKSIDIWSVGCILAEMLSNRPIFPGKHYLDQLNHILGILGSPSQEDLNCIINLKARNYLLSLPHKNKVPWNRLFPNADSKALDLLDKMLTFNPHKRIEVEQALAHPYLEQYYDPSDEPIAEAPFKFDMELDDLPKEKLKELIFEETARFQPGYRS

For the compound `CC(C)[C@@H]1NC(=O)[C@H](Cc2ccc(OP(=O)(O)O)cc2)NC(=O)[C@H](CCCNC(=N)N)NC(=O)[C@H](CCCNC(=N)N)NC(=O)[C@@H]2CCCN2C(=O)[C@H]2CCCN2C(=O)[C@@H](CCCNC(=N)N)NC(=O)[C@H](Cc2ccc3ccccc3c2)NC(=O)[C@H](Cc2ccccc2)NC(=O)[C@H](CC(=O)NCCOCCOCC(=O)N[C@@H](CCCCNC(=O)c2ccc3c(c2)C(=O)OC32c3ccc4cc(O)ccc4c3Oc3c2ccc2cc(O)ccc32)C(N)=O)NC1=O`, the inhibition result in data set [1] was “inactive”. For the same compound, in data set [2], the Stabilty result is “Unstable”. In addition, the RFU in data set [3] is on record as 49%. The outcome in data set [4] was inactive. This compound returned a concentration for half-maximal inhibition (IC50) in data set [5] of 400 nM. For the same compound, in data set [6], the inhibition result is “Active”.
`CC(C)[C@@H]1NC(=O)[C@H](Cc2ccc(O)cc2)NC(=O)[C@H](CCCNC(=N)N)NC(=O)[C@H](CCCNC(=N)N)NC(=O)[C@@H]2CCCN2C(=O)[C@H]2CCCN2C(=O)[C@@H](CCCNC(=N)N)NC(=O)[C@H](Cc2ccc3ccccc3c2)NC(=O)[C@H](Cc2ccccc2)NC(=O)[C@H](CC(=O)NCCOCCOCC(=O)N[C@@H](CCCCNC(=O)c2ccc3c(c2)C(=O)OC32c3ccc4cc(O)ccc4c3Oc3c2ccc2cc(O)ccc32)C(N)=O)NC1=O`: the RFU in data set [3] stood at 34%. In data set [7], the IC50 was greater than 10000 nM. The inhibition result in data set [6] is “inactive”.
On the same counts, the results for `CC(C)[C@@H]1NC(=O)[C@H](Cc2ccc(OP(=O)(O)O)cc2)NC(=O)[C@H](CCCNC(=N)N)NC(=O)[C@H](CCCNC(=N)N)NC(=O)[C@@H]2CCCN2C(=O)[C@H]2CCCN2C(=O)[C@@H](C)NC(=O)[C@H](C)NC(=O)[C@H](Cc2ccccc2)NC(=O)[C@H](CC(=O)NCCOCCOCC(=O)N[C@@H](CCCCNC(=O)c2ccc3c(c2)C(=O)OC32c3ccc4cc(O)ccc4c3Oc3c2ccc2cc(O)ccc32)C(N)=O)NC1=O` are 2%, 100 nM and “inactive”.
